Assay outcomes as filed in PubChem BioAssay.
Rows were chosen to be rich in hits. Some 2.4% of all compounds tested hit in one or more screens of this group.
Rtt109 Vps75: inhibitors of C. albicans Rtt109/Vps75 HAT, primary screen, biochemical, ThioGlo CoA-SH fluorescence, plate reader | Histone acetyltransferase RTT109 (Candida albicans (strain SC5314 / ATCC MYA-2876)), … | purified Rtt109/Vps75, 4 h | inhibition, % at 34.9 µM | hit rate 0.16% among 330,000;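 active means inhibition of at least 50% in every replicate; inconclusive means best replicate reaches 50% inhibition but some replicates fall short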
Target sequence (Q5AAJ8 whole entry, looked up): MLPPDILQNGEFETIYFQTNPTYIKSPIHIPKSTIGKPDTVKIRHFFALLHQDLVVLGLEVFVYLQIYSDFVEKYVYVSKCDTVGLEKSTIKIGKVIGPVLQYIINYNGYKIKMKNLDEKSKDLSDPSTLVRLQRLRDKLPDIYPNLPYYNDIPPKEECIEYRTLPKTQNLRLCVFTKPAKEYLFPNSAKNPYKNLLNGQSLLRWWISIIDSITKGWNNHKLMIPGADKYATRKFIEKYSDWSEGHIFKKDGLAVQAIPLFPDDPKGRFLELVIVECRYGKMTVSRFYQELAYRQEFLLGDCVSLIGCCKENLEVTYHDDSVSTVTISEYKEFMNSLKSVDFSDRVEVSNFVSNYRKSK
Cneo AK release: Cryptococcus neoformans cell lysis inducers, primary screen, AK release luminescence, single concentration; C. neoformans lysis, adenylate kinase release luminescence, 4 h; normalised: neutral wells 0, clomiphene wells 100; lysis activity, % at 15 µM; hit rate 0.2% among 360,000; AID 651654, 2012;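 active means mean lysis activity across replicates of at least 80%, whatever share of replicates individually reach that level; inactive means mean lysis activity below 80%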
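read-out = cell lysis signal | test system = log-phase Cryptococcus neoformans yeast cells | input = cells at 5 × 10^6 per mL | medium = fresh YPD growth medium | signal = luminescent adenylate kinase detection reagent | timing = 4 h at 37 °C static, read 1 h later | dosing = single dose | controls = Clomiphene as positive lysis control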
HIV Env fusion: inhibitors of HIV-1 Env-driven cell-cell fusion, primary screen, HeLa-JRFL effector, CEM21 target cells, luciferase. inhibition, % at 12.3 µM. hit rate 1.1% among 360,000;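 active means mean replicate inhibition score of at least 50 and every replicate individually at or above 50; inconclusive means only one of the two criteria met; inactive means mean below 50 and not all replicates reaching 50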;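 further: 0% = plate neutral controls and 100% = maraviroc near 300 nM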
INS-1E GSIS act: GLuc luminescence reporter in INS-1E cells, primary screen for activators of glucose-dependent secretion of insulin; activation, % at 16.6 µM; hit rate 0.61% among 370,000; INS-1E GLuc reporter insulin secretion, 2-3 h; AID 743287, 2014;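 active means lowest replicate activation of at least 40%, so every replicate reaches that level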;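 further: 0% = median of neutral control wells and 100% = median of IBMX positive control wells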
miR-122 sensor: miR-122 Renilla sensor signal increase in Huh7, primary screen, miR-122 inhibitor project, cell-based, single point, plate reader. activation (reporter increase), % at 12.5 µM. Huh7 miR-122 Renilla luciferase sensor, 48 h; neutral wells = 0, positive control = 100. hit rate 0.3% among 340,000;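 active means mean replicate activation score at least 90 and every replicate individually at or above 90; inconclusive means only one of the two criteria met; inactive means neither criterion met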;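 further: higher luciferase means less miR-122 activity so hits act as miR-122 inhibitors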
dFosB act: activators of delta FosB homodimer, primary screen, biochemical, fluorescence polarization, TAMRA-CDK5 oligo, single point; Protein FosB (Mus musculus), P13346; purified delta FosB; percent of positive-control signal above neutral wells; activation, % at 25 µM; hit rate 0.99% among 340,000;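 active means mean activation above about 17%, with every replicate also reaching it, limit read from the data, passing the limit was not always enough; inconclusive means only one of the two conditions met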
Target sequence (P13346 whole entry, looked up): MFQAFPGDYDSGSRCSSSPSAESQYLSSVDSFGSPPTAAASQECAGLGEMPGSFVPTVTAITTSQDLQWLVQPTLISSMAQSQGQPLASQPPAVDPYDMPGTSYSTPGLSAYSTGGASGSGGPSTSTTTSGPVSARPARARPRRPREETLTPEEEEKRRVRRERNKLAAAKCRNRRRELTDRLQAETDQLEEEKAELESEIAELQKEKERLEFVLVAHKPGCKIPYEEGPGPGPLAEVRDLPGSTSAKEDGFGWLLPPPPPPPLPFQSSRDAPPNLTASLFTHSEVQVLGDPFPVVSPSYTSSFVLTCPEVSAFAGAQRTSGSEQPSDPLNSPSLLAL
Starred values were filed as active, the others as inactive; ? = inconclusive; . = not tested or not shown; ! = repeats disagree; [ ] = another dose, or the depositor's remark.

SMILES | Rtt109 Vps75 | Cneo AK release | HIV Env fusion | INS-1E GSIS act | miR-122 sensor | dFosB act
C[C@@H]1CCCCO[C@@H](CN(C)C(=O)CCCN(C)C)[C@H](C)CN([C@@H](C)CO)C(=O)c2cc(NC(=O)Nc3ccc(F)cc3)ccc2O1 | . | 6 | -9[16.7 µM] | 20 | 45[16.7 µM] | .
O=C(C[C@@H]1CC[C@@H]2[C@H](COC[C@@H](O)CN2Cc2cc(F)ccc2F)O1)NCc1ccc(Cl)cc1 | . | 2 | 5[16.7 µM] | -15 | -6[16.7 µM] | .
O=C(O)c1cccc(-c2ccc(/C=N/Nc3ccc([N+](=O)[O-])cc3)o2)c1 | 7 | -1 | -11 | -20 | -11 | -7
CCS(=O)(=O)c1nc(S(=O)(=O)c2ccc(C)cc2)c(N2CCC(O)CC2)s1 | 17 | -6 | 7 | 41* | . | 0
CN(C)C(CNC(=O)c1ccc(-c2ccccc2)cc1)c1ccccc1 (stereo not given) | 4 | -2 | -6 | -20 | . | -4
O=C(COC(=O)c1cc(Br)ccc1O)NNC(=O)c1cccs1 | -6 | 1 | . | . | . | 29*
COc1ccc(CN2CC3(CCN(C(=O)C4CCC4)CC3)c3c(n(C)c4cc(OC)ccc34)[C@@H]2CO)cc1 | . | . | . | -11 | . | .
O=C(COC(=O)c1cc(S(=O)(=O)N2CCOCC2)ccc1O)NCc1ccc2c(c1)OCO2 | 1 | -2 | 82* | 7 | . | -6
O=C(O)CCc1ccc(-c2cccs2)o1 | 53* | 2 | . | . | 4 | -8
NC(N)=N/N=C/c1ccc(OCc2ccccc2Cl)cc1 | 10 | 16 | . | 51* | -20 | 9
Cc1cccc(C)c1NC(=O)C(c1ccccc1)n1c(=O)c(-c2cc3ccccc3[nH]2)nc2ccccc21 (stereo not given) | . | . | -7 | 22 | . | .
C[C@H]1CN([C@@H](C)CO)S(=O)(=O)c2ccc(C#Cc3ccccc3)cc2O[C@@H]1CN(C)C(=O)CN(C)C | . | 5 | 15[16.7 µM] | 48* | -5[16.7 µM] | .
CC(C)NC(=O)Nc1cccc2c1O[C@@H](CN(C)C(=O)Nc1ccccc1)[C@@H](C)CN([C@@H](C)CO)C2=O | . | 103* | -8[16.7 µM] | 5 | 16[16.7 µM] | .
COC(=O)c1c(NC(=O)c2ccc([N+](=O)[O-])o2)sc2c1CCN(C(C)C)C2 | 24 | 0 | -25 | . | -7 | 9
CCN1[C@@H]2c3ccc(-c4cccc(F)c4)c(=O)n3C[C@@H]2[C@@H](CO)[C@@H]1C(=O)N(C)C | . | -8 | . | -6 | -2[16.7 µM] | .
Cc1ccc(S(=O)(=O)N2CC[C@@H]3[C@@H](CO)Nc4ccc(-c5ccccc5F)cc4[C@@H]32)cc1 | . | 2 | . | -20 | 154*[16.7 µM] | .
COCCN(C(=O)COC(=O)Cc1c(C)nc2ccccc2c1C)c1c(N)n(CC(C)C)c(=O)[nH]c1=O | 0 | 1 | 1 | . | . | -5
CO[C@@H]1CN(C)C(=O)c2ccc(NS(C)(=O)=O)cc2OC[C@H](C)N(C(=O)NC(C)C)C[C@@H]1C | . | -4 | 10[16.7 µM] | -1 | 0[16.7 µM] | .
C[C@@H]1CN([C@@H](C)CO)C(=O)c2cc(NC(=O)Nc3ccccc3)ccc2O[C@@H]1CN(C)Cc1ccc(Cl)c(Cl)c1 | . | . | 1[16.7 µM] | -30 | -5[16.7 µM] | .
CC(C)(C)N1C(=O)[C@H]2[C@@H](c3ccc(Br)cc3)N3C(=O)N(c4ccccc4)C(=O)[C@@]3(Cc3ccccc3)[C@H]2C1=O | 4 | -4 | 68* | 3 | . | 10
Cc1cccc(-n2ncc3c2CCCC3NC(=O)c2ccncc2)c1C (stereo not given) | . | 0 | 61* | . | 1 | .
CN(C)C(=O)[C@@H]1[C@@H](CO)[C@@H]2Cn3c(ccc(-c4cccnc4)c3=O)[C@@H]2N1Cc1ccccc1F | . | -1 | . | 9 | -1[16.7 µM] | .
CCOC(=O)c1oc2ccccc2c1COC(=O)CNC(=O)c1ccco1 | 3 | . | -9 | 6 | . | -3
Cc1noc(C)c1NC(=O)Nc1ccc2c(c1)CC(=O)N([C@@H](C)CO)C[C@@H](C)[C@H](CN(C)S(=O)(=O)c1ccccc1)O2 | . | 2 | -21[16.7 µM] | -2 | 15[16.7 µM] | .
O=C(Nc1nc(COc2ccccc2)cs1)C12CC3CC(CC(C3)C1)C2 | -2 | -4 | 68* | -19 | -8 | 1
SMILES | Rtt109 Vps75 | Cneo AK release | HIV Env fusion | INS-1E GSIS act | miR-122 sensor | dFosB act
COc1ccc2c3c(n(C)c2c1)[C@H](CO)N(S(C)(=O)=O)CC31CN(C(=O)C2CCC2)C1 | . | . | . | 8 | . | .
CC(C)NC(=O)Nc1ccc2c(c1)C(=O)N([C@H](C)CO)C[C@H](C)[C@H](CN(C)C(=O)NC(C)C)OCCCC[C@@H](C)O2 | . | 0 | -95[16.7 µM] | 31 | -3[16.7 µM] | .
Cc1ccc(-c2nn3c(C)nnc3s2)cc1NC(=O)c1ccc(-c2cccc(Cl)c2)o1 | 6 | 0 | -24 | . | -6 | -12
CCCCCCCCC#Cc1nc(C)ccc1OC | 7 | 2 | 14 | 56* | -4 | 2
CCCNC(=O)C[C@H]1CC[C@H]2[C@@H](COc3ccc(NC(=O)Nc4ccccc4F)cc3C(=O)N2C)O1 | . | 0 | 14[16.7 µM] | -2 | 42[16.7 µM] | .
O=C(NC1CCCCC1)N[C@H]1C=C[C@@H](CC(=O)N2CCOCC2)O[C@@H]1CO | . | 93* | . | 21 | . | .
O=C(CCCn1c(=S)[nH]c2cc3c(cc2c1=O)OCO3)N1CCN(c2ccc(Cl)cc2)CC1 | 6 | . | 99* | . | . | 3
C[C@H](CO)N1C[C@H](C)[C@H](CN(C)Cc2ccc(C(=O)Nc3ccccc3N)cc2)Oc2c(NS(=O)(=O)c3cccs3)cccc2C1=O | . | 50 | . | 2 | 8[16.7 µM] | .
COc1ccccc1-c1ccc2c(c1)C(C)(Cc1ccccc1C#N)C(=O)N2 (stereo not given) | . | 0 | 63* | -24 | -4 | .
O=C(Nc1cccc2[nH]ncc12)c1ccc(F)cc1 | 4 | 0 | 74* | . | 15 | 5
CC(=O)NCCNC(=O)CNC(=O)c1ccc(Cl)cc1 | 23 | . | -21 | 47* | . | -4
Cc1nc2ccc(NS(=O)(=O)c3ccc(C)c(C)c3)cc2s1 | -2 | -4 | 71* | . | 23 | -20
Cc1nn(Cc2cccc(C(=O)Nc3ccn(Cc4c(F)c(F)cc(F)c4F)n3)c2)c(C)c1[N+](=O)[O-] | 0 | -2 | 56* | -5 | -7 | 3
COC(=O)C[C@H]1CC[C@@H]2[C@@H](COc3ccc(NC(=O)c4cccc(F)c4)cc3C(=O)N2C)O1 | . | 2 | -6[16.7 µM] | -3 | 3[16.7 µM] | .
CO[C@H]1CN(C)C(=O)c2ccc(NS(=O)(=O)c3ccccc3C)cc2OC[C@H](C)NC[C@@H]1C | . | . | . | 22 | . | .
C[C@@H]1CN([C@H](C)CO)C(=O)c2cc(NC(=O)Cc3ccccc3)ccc2O[C@@H](C)CCCCO[C@@H]1CN(C)Cc1ccc(C(F)(F)F)cc1 | . | 2 | 65*[16.7 µM] | -11 | -22[16.7 µM] | .
CCOC(=O)[C@@H]1[C@H]2COc3ccccc3[C@H]2N2C(=O)N(c3cccc(Cl)c3)C(=O)[C@@]12C | 2 | 8 | . | . | . | -6
